Reference: ChEMBL document CHEMBL2046302, “Fused tricyclic indoles as S1P₁ agonists with robust efficacy in animal models of autoimmune disease” (Bioorg Med Chem Lett, 2012)
pEC50, pIC50: −log10 of the molar value.

Key:
[1] = Half life in human liver microsome; format: ADME; conditions: liver microsomes
Salmonella typhimurium [2] = experiment: Mutagenic activity against Salmonella typhimurium assessed as frame shift mutation by ames test; format: toxicity, organism-based; conditions: salmonella enterica subsp. enterica serovar typhimurium
Outline: (§1)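 Ames bacterial reverse mutation test on five strains, scored for frame-shift and base-pair substitution mutations.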

[3] = Volume of distribution at steady state in Sprague-Dawley rat at 2 mg/kg, iv and 3 mg/kg, po; format: ADME, organism-based; conditions: in vivo, read-out: Vdss
Outline: (§2)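 Male Sprague–Dawley rats received 2.0 mg/kg IV in 100% PEG400 and 3.0 mg/kg PO in 0.5% methyl cellulose. Clearance, Vss, terminal half-life, Cmax, AUClast and oral bioavailability were derived from plasma levels.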

[4] = molecular target: Sphingosine 1-phosphate receptor 1 (Mus musculus, UniProt O08530); experiment: Agonist activity against mouse S1P1 assessed as accumulation of cAMP by HTRF assay; format: functional
Outline: (§3)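 Agonist EC50 was read from a cAMP HTRF assay run on human, rat and mouse S1P1. Response was scaled against S1P, and values are the mean of three or more replicates.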

Rattus norvegicus [5] = experiment: Toxicity in telemeterized Charles-River Sprague-Dawley rat assessed as reduction in heart rate at 3 mg/kg, po measured over 20 hrs; format: organism-based; set-up: dose 3 mg/kg, route oral; conditions: in vivo
Outline: (§4)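 Telemeterized Charles River Sprague–Dawley rats received 3 or 30 mg/kg orally as a suspension in 0.5% methyl cellulose, with vehicle-treated and positive-control groups. Heart rate was recorded hourly over 20 h.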

[6] = molecular target: Sphingosine 1-phosphate receptor 3 (Homo sapiens, UniProt Q99500); experiment: Agonist activity against human S1P3 by beta arrestin recruitment assay; format: functional
Outline: (§5)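 Agonist EC50 at human S1P1 through S1P5 was measured by β-arrestin recruitment. Values are the mean of three or more replicates.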

[7] = molecular target: Sphingosine 1-phosphate receptor 1 (Rattus norvegicus, UniProt P48303); experiment: Agonist activity against rat S1P1 assessed as accumulation of cAMP by HTRF assay; format: functional; outline: as §3
Cytochrome P450 3A4 = Cytochrome P450 3A4 (Homo sapiens, UniProt P08684); experiment: Inhibition of CYP3A4; format: ADME
Cytochrome P450 2C9 = Cytochrome P450 2C9 (Homo sapiens, UniProt P11712); experiment: Inhibition of CYP2C9; format: ADME
[8] = molecular target: Sphingosine 1-phosphate receptor 5 (Homo sapiens, UniProt Q9H228); experiment: Agonist activity against human S1P5 by beta arrestin recruitment assay; format: functional; outline: as §5
[9] = Half life in rat liver microsome; format: ADME; conditions: liver microsomes
[10] = molecular target: T1, Voltage-gated inwardly rectifying potassium channel KCNH2 (Homo sapiens, UniProt Q12809); experiment: Inhibition of human ERG by astemizole assay
Cytochrome P450 2D6 = Cytochrome P450 2D6 (Homo sapiens, UniProt P10635); experiment: Inhibition of CYP2D6; format: ADME
[11] = molecular target: T2, Sphingosine 1-phosphate receptor 1 (Homo sapiens, UniProt P21453); experiment: Agonist activity against human S1P1 by beta arrestin recruitment assay; format: functional; outline: as §5
Rattus norvegicus [12] = experiment: Toxicity in telemeterized Charles-River Sprague-Dawley rat assessed as reduction in heart rate at 30 mg/kg, po measured over 20 hrs; format: organism-based; set-up: dose 30 mg/kg, route oral; conditions: in vivo; outline: as §4
[13] = molecular target: T1, Voltage-gated inwardly rectifying potassium channel KCNH2; experiment: Inhibition of human ERG by patch clamp assay
[14] = Oral bioavailability in Sprague-Dawley rat at 3 mg/kg; format: ADME, organism-based; conditions: in vivo; outline: as §2
[15] = Terminal half life in Sprague-Dawley rat at 2 mg/kg, iv and 3 mg/kg, po; format: ADME, organism-based; conditions: in vivo, read-out: beta t1/2 (converted); outline: as §2
Cytochrome P450 1A2 = molecular target: T3, Cytochrome P450 1A2 (Homo sapiens, UniProt P05177); experiment: Inhibition of CYP1A2; format: ADME
T3 sequence (P05177 whole entry): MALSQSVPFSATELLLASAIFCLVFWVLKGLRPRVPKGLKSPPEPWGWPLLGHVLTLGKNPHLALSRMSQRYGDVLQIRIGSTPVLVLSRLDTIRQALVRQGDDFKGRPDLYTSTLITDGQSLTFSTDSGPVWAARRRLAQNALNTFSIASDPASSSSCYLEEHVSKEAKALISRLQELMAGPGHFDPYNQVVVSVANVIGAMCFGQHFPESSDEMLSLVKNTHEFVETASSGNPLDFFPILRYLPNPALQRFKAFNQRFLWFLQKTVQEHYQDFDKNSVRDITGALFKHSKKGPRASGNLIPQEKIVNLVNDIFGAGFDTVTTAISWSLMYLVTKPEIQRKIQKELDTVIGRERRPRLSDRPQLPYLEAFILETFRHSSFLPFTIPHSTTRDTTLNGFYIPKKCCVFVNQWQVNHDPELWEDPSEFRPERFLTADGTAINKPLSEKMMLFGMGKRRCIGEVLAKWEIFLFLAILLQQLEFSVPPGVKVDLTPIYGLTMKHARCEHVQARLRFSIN

[16] = Cmax in Sprague-Dawley rat in Sprague-Dawley rat at 2 mg/kg, iv and 3 mg/kg, po; format: ADME, organism-based; conditions: in vivo; outline: as §2
[17] = molecular target: T2, Sphingosine 1-phosphate receptor 1; experiment: Agonist activity against human S1P1 assessed as accumulation of cAMP by HTRF assay; format: functional; outline: as §3
[18] = Clearance in Sprague-Dawley rat at 2 mg/kg, iv and 3 mg/kg, po; format: ADME, organism-based; conditions: in vivo; outline: as §2
[19] = AUClast in Sprague-Dawley rat in Sprague-Dawley rat at 2 mg/kg, iv and 3 mg/kg, po; format: ADME, organism-based; conditions: plasma; outline: as §2
[20] = molecular target: T4, Sphingosine 1-phosphate receptor 4 (Homo sapiens, UniProt O95977); experiment: Agonist activity against human S1P4 by beta arrestin recruitment assay; format: functional; outline: as §5
T4 sequence (O95977 whole entry): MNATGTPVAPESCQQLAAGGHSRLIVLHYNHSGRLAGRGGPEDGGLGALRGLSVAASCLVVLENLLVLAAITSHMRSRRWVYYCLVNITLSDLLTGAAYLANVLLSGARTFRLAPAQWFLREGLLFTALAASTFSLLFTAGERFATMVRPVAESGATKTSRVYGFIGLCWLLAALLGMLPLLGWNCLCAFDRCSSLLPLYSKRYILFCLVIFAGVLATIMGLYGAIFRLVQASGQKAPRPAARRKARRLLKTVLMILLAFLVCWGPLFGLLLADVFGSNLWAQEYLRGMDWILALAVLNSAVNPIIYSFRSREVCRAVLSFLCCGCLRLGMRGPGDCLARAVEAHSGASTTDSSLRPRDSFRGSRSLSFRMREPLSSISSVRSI

Cytochrome P450 2C19 = Cytochrome P450 2C19 (Homo sapiens, UniProt P33261); experiment: Inhibition of CYP2C19; format: ADME
[21] = molecular target: Sphingosine 1-phosphate receptor 2 (Homo sapiens, UniProt O95136); experiment: Agonist activity against human S1P2 by beta arrestin recruitment assay; format: functional; outline: as §5
Salmonella typhimurium [22] = experiment: Mutagenic activity against Salmonella typhimurium assessed as base pair mutation by ames test; format: toxicity, organism-based; conditions: salmonella enterica subsp. enterica serovar typhimurium; outline: as §1

T1 sequence (Q12809 whole entry): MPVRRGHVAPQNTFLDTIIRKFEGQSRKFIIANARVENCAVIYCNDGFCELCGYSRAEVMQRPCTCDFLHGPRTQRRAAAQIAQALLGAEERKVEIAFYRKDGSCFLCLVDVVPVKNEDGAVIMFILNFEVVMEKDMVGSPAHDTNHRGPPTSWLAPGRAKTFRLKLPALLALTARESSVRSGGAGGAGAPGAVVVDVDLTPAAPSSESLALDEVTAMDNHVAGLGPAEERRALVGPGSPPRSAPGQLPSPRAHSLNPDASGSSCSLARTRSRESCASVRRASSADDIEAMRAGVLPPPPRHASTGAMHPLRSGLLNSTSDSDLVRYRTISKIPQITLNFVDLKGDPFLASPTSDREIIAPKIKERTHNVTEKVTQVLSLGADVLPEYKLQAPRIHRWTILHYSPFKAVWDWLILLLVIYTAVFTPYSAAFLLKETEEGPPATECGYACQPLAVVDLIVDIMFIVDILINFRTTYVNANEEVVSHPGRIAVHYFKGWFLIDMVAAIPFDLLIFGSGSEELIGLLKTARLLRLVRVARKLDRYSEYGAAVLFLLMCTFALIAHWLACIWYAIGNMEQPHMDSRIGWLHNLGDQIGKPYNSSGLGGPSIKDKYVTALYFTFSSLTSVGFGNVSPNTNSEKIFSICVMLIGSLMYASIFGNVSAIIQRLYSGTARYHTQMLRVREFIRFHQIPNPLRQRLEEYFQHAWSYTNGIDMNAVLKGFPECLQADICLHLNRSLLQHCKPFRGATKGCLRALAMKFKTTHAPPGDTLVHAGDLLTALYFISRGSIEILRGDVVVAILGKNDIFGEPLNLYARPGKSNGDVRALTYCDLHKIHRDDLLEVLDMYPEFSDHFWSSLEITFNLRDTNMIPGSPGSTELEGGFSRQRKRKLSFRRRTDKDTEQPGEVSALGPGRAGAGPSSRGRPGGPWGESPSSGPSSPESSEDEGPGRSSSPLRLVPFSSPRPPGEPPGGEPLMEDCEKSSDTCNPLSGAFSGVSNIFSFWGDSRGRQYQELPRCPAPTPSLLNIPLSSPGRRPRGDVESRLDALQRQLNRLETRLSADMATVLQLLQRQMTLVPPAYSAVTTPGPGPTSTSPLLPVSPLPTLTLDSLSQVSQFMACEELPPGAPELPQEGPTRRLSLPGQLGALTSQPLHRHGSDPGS
T2 sequence (P21453 whole entry): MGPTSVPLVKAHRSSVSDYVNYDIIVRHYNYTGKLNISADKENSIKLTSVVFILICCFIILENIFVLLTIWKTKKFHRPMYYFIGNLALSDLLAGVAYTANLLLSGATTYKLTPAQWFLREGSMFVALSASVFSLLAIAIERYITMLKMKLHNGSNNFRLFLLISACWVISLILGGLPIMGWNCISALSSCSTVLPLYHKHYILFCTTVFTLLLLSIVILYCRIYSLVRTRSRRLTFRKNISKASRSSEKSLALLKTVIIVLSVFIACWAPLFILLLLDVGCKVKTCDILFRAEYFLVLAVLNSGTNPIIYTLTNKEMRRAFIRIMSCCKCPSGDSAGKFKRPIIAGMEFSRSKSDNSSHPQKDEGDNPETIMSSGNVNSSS
Sequence of Cytochrome P450 2C9 (P11712 whole entry): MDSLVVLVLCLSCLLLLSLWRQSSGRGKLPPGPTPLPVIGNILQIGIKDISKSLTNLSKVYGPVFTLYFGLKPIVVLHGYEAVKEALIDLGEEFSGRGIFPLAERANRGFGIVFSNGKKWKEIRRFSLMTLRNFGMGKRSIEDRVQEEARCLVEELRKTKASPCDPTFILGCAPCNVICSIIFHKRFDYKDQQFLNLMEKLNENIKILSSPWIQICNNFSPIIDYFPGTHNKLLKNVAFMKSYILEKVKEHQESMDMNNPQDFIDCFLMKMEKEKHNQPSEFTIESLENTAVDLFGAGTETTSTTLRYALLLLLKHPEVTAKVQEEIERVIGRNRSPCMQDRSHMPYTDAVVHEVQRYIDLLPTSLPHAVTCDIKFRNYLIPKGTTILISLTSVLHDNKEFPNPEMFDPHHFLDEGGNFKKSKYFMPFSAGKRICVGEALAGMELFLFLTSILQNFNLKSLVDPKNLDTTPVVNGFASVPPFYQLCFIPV
Sequence of Sphingosine 1-phosphate receptor 3 (Q99500 whole entry): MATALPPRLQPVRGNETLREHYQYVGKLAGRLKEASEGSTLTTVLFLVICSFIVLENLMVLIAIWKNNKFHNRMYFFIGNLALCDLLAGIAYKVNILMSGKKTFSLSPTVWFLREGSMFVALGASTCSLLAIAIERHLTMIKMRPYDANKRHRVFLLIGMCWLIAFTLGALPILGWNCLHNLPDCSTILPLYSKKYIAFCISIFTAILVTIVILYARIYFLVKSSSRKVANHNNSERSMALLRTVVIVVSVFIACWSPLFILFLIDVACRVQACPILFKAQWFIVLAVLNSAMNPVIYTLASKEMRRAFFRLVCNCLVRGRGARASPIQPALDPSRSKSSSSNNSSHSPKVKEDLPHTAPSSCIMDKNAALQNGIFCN
Sequence of Sphingosine 1-phosphate receptor 1 (Rattus norvegicus, UniProt P48303) (P48303 whole entry): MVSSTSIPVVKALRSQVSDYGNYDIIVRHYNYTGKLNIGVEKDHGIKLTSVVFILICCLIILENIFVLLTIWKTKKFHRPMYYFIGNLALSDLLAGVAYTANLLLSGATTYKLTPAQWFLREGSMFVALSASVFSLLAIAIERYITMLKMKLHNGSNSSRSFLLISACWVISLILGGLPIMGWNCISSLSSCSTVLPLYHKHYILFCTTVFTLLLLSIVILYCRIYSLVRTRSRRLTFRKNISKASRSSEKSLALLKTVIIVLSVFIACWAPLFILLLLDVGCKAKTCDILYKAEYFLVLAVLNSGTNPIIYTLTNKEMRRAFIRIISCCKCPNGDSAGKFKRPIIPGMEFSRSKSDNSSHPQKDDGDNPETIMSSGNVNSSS
Sequence of Cytochrome P450 2D6 (P10635 whole entry): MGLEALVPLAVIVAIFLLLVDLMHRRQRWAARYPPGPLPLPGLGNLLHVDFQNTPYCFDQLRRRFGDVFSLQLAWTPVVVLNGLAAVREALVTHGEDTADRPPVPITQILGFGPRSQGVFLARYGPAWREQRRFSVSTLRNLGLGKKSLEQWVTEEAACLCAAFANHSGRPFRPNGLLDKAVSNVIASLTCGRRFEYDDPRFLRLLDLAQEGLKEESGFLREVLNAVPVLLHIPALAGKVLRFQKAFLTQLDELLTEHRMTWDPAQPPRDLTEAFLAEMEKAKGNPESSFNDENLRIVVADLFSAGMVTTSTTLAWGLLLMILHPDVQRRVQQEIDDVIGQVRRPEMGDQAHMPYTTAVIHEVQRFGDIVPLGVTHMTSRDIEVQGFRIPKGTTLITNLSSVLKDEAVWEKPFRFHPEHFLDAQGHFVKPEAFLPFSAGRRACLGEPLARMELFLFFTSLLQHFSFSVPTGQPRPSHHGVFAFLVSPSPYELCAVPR
Sequence of Sphingosine 1-phosphate receptor 5 (Q9H228 whole entry): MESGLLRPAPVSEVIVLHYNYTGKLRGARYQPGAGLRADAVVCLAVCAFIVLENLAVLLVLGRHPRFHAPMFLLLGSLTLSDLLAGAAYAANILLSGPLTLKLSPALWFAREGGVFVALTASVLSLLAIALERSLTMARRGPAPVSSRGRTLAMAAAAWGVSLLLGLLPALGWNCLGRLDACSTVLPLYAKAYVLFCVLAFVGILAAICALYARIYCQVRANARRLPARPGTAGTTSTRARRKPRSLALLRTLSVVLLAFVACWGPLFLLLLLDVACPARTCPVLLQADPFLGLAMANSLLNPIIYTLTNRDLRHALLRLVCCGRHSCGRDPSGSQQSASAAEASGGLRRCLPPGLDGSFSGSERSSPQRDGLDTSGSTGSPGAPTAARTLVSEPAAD
Sequence of Cytochrome P450 2C19 (P33261 whole entry): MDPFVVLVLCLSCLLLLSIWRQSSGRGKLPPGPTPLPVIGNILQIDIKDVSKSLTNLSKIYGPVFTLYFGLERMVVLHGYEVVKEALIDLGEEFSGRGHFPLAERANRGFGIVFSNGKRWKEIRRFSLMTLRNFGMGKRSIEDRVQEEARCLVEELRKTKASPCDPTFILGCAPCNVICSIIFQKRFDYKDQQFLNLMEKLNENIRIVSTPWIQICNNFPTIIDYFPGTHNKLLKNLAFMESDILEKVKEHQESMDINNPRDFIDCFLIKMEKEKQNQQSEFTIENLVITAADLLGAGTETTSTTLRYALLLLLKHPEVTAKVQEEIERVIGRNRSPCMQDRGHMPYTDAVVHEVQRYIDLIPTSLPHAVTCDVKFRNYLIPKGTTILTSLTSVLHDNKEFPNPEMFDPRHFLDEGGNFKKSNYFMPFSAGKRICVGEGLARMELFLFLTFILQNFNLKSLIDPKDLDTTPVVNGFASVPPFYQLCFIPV
Sequence of Cytochrome P450 3A4 (P08684 whole entry): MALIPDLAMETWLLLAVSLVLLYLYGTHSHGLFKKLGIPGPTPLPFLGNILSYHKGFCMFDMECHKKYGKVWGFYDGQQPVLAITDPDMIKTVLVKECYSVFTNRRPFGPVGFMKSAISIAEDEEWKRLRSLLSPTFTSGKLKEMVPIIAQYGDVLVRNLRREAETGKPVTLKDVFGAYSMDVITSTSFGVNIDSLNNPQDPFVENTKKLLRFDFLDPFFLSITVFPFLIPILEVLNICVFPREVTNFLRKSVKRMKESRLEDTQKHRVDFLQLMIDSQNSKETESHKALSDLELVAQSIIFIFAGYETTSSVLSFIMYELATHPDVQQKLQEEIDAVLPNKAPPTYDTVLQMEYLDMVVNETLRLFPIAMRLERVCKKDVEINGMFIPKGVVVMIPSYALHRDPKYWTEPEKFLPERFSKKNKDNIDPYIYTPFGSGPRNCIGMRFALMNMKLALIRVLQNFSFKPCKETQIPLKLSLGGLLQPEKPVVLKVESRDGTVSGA

With `N#Cc1cc(OC(F)(F)F)cc(-c2nc(-c3ccc4c(c3)cc3n4CCC3CC(=O)O)no2)c1` (single isomer, unassigned; enantiomer 2) the half-life [1] was over 60 min, the Activity (Salmonella typhimurium [2]) was “Non-toxic” and the Vd [3] was 0.234 L/kg. The pEC50 [4] was 9.28, the Activity (Rattus norvegicus [5]) was “Non-toxic” and the pEC50 [6] was under 4.00. For the same molecule, the pEC50 [7] was 10.00, the pIC50 (Cytochrome P450 3A4) was under 4.52 and the pIC50 (Cytochrome P450 2C9) was under 4.52. It also gave a pEC50 [8] of 7.68, a half-life [9] of over 60 min and a pIC50 [10] of under 4.52. For the same molecule, the pIC50 (Cytochrome P450 2D6) was under 4.52, the pEC50 [11] was 8.32 and the Activity (Rattus norvegicus [12]) was “Non-toxic”. For the same molecule, the pIC50 [13] was under 3.40, the bioavailability [14] was 100% and the half-life [15] was 281 min. For the same molecule, the pIC50 (Cytochrome P450 1A2) was under 4.52, the Cmax [16] was 13300 ng/mL and the pEC50 [17] was 10.10. The clearance [18] was 0.422 mL/min/kg, the AUC(0-t) [19] was 124 µg·h/mL and the pEC50 [20] was under 4.00. For the same molecule, the pIC50 (Cytochrome P450 2C19) was under 4.52, the pEC50 [21] was under 4.00 and the Activity (Salmonella typhimurium [22]) was “Non-toxic”.
